One block for each molecule: values may come before it. Where a SMILES comes first, the peptide text is derived from it. Bridges are numbered along the chain shown (N, C = ends). [ ]: non-standard residue; d: D form. Bip = N[C@@H](Cc1ccc(-c2ccccc2)cc1)C(=O)O; NMeS = CN[C@@H](CO)C(=O)O
Key:
[1] = tested on: SJSA-1 cells; test: WST-1 cell proliferation assay in SJSA-1 cells; format: cell-based; details: Homo sapiens, SJSA-1, 24 h, read-out: GI50 growth inhibition
Procedure, shortened: (§1)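 Cells were exposed for 24 h to varying concentrations of the synthesized macrocyclic peptide MDM2 inhibitors, and proliferation was read out by the WST-1 assay. The same test was run in MDM2-dependent SJSA-1 cells and in p53-mutant SW-480 cells, the latter as a control line. A small-molecule MDM2 inhibitor served as the positive control.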

[2] = tested on: SW-480 cells; test: WST-1 cell proliferation assay in SW-480 cells; format: cell-based; details: p53-mutant SW-480 cells, 24 hours
Procedure, shortened: as §1

[3] = biological target: MDM2 (Homo sapiens, UniProt Q00987); test: TR-FRET competition; format: binding
[4] = biological target: T1, MDM4 (Homo sapiens, UniProt O15151); test: TR-FRET competition; format: binding; details: His(96) of MDM2 replaced by proline in MDM4
T1 sequence (O15151 2-185): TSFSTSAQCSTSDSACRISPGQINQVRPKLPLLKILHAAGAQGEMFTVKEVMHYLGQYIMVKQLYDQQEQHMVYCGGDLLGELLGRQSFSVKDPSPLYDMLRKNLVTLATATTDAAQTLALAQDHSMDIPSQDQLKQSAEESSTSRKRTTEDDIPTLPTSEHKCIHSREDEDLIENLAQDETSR

[5] = tested on: SJSA-1 cells; test: SJSA-1 cellular assay; format: cell-based; details: tested up to 30 μM
[6] = tested on: nuclear MDM2 in SJSA-1 cells; test: MDM2 immunofluorescence; format: cell-based; details: 4 hours

Sequence of MDM2 (Q00987 2-188): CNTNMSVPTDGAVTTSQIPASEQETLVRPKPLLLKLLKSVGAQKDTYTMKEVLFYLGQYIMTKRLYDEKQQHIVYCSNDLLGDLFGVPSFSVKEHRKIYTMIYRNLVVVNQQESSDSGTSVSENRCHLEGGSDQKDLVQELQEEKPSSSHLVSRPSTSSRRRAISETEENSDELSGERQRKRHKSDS

GI50 [1]: ~1000 nM
Compound: COc1cc2c(cc1OC(C)C)[C@H](c1ccc(Cl)cc1)N(c1ccc(N(C)C[C@H]3CC[C@H](N4CCN(C)C(=O)C4)CC3)cc1)C(=O)C2 [CGM097]

Compound: CC(=O)N[C@@H](CSSC[C@H](N)C(=O)NCCOCCOCC(=O)NCCOCCOCC(=O)N[C@H]1CCCCNC(=O)CC[C@@H](C(N)=O)NC(=O)[C@H](CCCNC(=N)N)NC(=O)[C@@H](CCCNC(=N)N)NC(=O)[C@H](CCCNC(=N)N)NC(=O)[C@@H](CCCNC(=N)N)NC(=O)[C@H](CCCNC(=N)N)NC(=O)[C@@H](CCCNC(=N)N)NC(=O)[C@H](CCCNC(=N)N)NC(=O)[C@@H](CCCNC(=N)N)NC(=O)[C@H](CCCNC(=N)N)NC(=O)[C@@H](CCCNC(=N)N)NC1=O)C(=O)NCCCC[C@H](NC(=O)CNC(=O)[C@@H]1CSCC(=O)N[C@@H](Cc2ccccc2)C(=O)N[C@@H](CO)C(=O)N[C@@H](CC(=O)O)C(=O)N(C)[C@@H](CO)C(=O)N[C@@H](CO)C(=O)N[C@@H](CO)C(=O)N[C@@H](C(C)C)C(=O)N2CCC[C@H]2C(=O)N[C@@H](CC(N)=O)C(=O)N[C@@H](Cc2ccc(-c3ccccc3)cc2)C(=O)N[C@@H](Cc2ccc(-c3ccccc3)cc2)C(=O)N[C@@H](CCCNC(=N)N)C(=O)N[C@@H](CC(N)=O)C(=O)N1)C(N)=O [CMR19-cR10]
growth inhibitory effect [2]: no growth inhibition

Compound: CC(C)[C@@H]1NC(=O)[C@H](CO)NC(=O)[C@H](CO)NC(=O)[C@H](CO)N(C)C(=O)[C@H](CC(=O)O)NC(=O)[C@H](CO)NC(=O)[C@H](Cc2ccccc2)NC(=O)CSC[C@@H](C(=O)NCC(N)=O)NC(=O)[C@H](CC(N)=O)NC(=O)[C@H](CCCNC(=N)N)NC(=O)[C@H](Cc2ccc(-c3ccccc3)cc2)NC(=O)[C@H](Cc2ccc(-c3ccccc3)cc2)NC(=O)[C@H](CC(N)=O)NC(=O)[C@@H]2CCCN2C1=O [CMR19] ({CH2CO}-FSD[NMeS]SSVPN[Bip][Bip]RNCG-NH2; thioether N-14)
IC50 [3]: 0.18 nM | Ki [3]: 0.15 nM | loss in affinity for MDM4 versus MDM2 [4]: more than thousand fold loss in affinity | cytotoxic response on SJSA-1 cells [5]: did not observe any cytotoxic response

Compound: CC(C)[C@@H]1NC(=O)[C@H](CO)NC(=O)[C@H](CO)NC(=O)[C@H](CO)N(C)C(=O)[C@H](CC(=O)O)NC(=O)[C@H](CO)NC(=O)[C@H](Cc2ccccc2)NC(=O)CSC[C@@H](C(=O)NCC(N)=O)NC(=O)[C@H](CC(N)=O)NC(=O)[C@H](CCCNC(=N)N)NC(=O)[C@H](C)NC(=O)[C@H](Cc2ccc(-c3ccccc3)cc2)NC(=O)[C@H](CC(N)=O)NC(=O)[C@@H]2CCCN2C1=O [MMS95] ({CH2CO}-FSD[NMeS]SSVPN[Bip]ARNCG-NH2; thioether N-14)
concentration-dependent enrichment of nuclear MDM2 (quantified fluorescence) ([6]; 0.4-10 µM): does not | enrichment of MDM2 in the nuclei compared to the DMSO control ([6]; 37 °C, immunofluorescence): did not result in increased nuclear staining | IC50 [3]: > 10000 nM | binding to MDM2 in the TR-FRET assay [3]: no binding

Reference: paper PMC8637822 (RSC Chemical Biology, 2021)
